The text below walks through data of ChEMBL document CHEMBL1955789, “3,4-Diarylpiperidines as potent renin inhibitors” (Bioorg Med Chem Lett, 2012).

Data set [1] addresses T1, CYP3A4 (Homo sapiens, UniProt P08684). Nature of the data set: Time dependent inhibition of CYP3A4 using testosterone as substrate at 10 uM for 30 mins. Type of data set: ADME. The conditions noted are these: probe testosterone. The procedure, abridged: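 CYP3A4 conversion of testosterone (250 µM) to 6β-hydroxytestosterone compared before and after a 30 min preincubation with compound in DMSO. Result expressed as percentage activity loss; 0% change means no measurable time-dependent inhibition.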

Data set [2] deals with T1, CYP3A4. Nature of the data set: Reversible inhibition of CYP3A4 using testosterone as substrate assessed as remaining activity at 10 uM. The format is ADME. The conditions noted are these: probe testosterone; read-out: Activity.
Data set [3] addresses T2, Renin (Homo sapiens, UniProt P00797).
T2 sequence (P00797 whole entry): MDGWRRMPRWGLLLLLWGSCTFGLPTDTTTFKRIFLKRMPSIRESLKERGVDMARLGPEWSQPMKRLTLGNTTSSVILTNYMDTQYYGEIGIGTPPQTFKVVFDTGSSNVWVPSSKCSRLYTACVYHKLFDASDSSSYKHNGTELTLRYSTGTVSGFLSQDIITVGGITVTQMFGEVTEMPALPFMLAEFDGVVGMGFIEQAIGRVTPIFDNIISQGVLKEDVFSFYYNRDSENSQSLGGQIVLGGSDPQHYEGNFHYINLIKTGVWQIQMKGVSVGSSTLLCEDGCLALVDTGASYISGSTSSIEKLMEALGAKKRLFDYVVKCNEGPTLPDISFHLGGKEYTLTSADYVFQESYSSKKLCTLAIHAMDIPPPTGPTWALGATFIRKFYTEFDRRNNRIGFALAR
Nature of the data set: Inhibition of human recombinant renin using DNP-Lys-His-Pro-Phe-His-Leu-Val-Ile-His-D,L-Amp as substrate after 3 hrs by fluorimetry. An outline of the steps: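 Human recombinant renin at 100 pM incubated with or without inhibitor and 6 µM Q-FRET substrate in 50 mM MOPS, 100 mM NaCl, pH 7.4, 0.002% Tween, 37 °C for 3 h. Fluorescence read at 0 and 3 h (ex 328 nm, em 388 nm). Values are means of at least two experiments.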

Data set [4] concerns the target T2, Renin. Nature of the data set: Inhibition of human recombinant renin using QXL520-Lys-His-Pro-Phe-His-Leu-Val-Ile-His-Lys-(5-FAM) as substrate preincubated for 10 mins prior to substrate addition measure after 1 hr by fluorimetry in the presence of human plasma. The procedure, abridged:
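Frozen human EDTA-plasma thawed and centrifuged at 2900 g for 15 min. Recombinant human renin was added to the supernatant at 1 nM nominal, and inhibitor preincubation was 10 min at 37 °C. Q-FRET substrate was added in Tris/EDTA pH 7.2, then incubated 1 h at 37 °C. Fluorescence read at 0 and 1 h (ex 490 nm, em 520 nm). Means of at least two experiments.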

Data set [5] deals with Voltage-gated inwardly rectifying potassium channel KCNH2 (Homo sapiens, UniProt Q12809). Nature of the data set: Inhibition of human ERG.
Sequence of Voltage-gated inwardly rectifying potassium channel KCNH2 (Q12809 whole entry): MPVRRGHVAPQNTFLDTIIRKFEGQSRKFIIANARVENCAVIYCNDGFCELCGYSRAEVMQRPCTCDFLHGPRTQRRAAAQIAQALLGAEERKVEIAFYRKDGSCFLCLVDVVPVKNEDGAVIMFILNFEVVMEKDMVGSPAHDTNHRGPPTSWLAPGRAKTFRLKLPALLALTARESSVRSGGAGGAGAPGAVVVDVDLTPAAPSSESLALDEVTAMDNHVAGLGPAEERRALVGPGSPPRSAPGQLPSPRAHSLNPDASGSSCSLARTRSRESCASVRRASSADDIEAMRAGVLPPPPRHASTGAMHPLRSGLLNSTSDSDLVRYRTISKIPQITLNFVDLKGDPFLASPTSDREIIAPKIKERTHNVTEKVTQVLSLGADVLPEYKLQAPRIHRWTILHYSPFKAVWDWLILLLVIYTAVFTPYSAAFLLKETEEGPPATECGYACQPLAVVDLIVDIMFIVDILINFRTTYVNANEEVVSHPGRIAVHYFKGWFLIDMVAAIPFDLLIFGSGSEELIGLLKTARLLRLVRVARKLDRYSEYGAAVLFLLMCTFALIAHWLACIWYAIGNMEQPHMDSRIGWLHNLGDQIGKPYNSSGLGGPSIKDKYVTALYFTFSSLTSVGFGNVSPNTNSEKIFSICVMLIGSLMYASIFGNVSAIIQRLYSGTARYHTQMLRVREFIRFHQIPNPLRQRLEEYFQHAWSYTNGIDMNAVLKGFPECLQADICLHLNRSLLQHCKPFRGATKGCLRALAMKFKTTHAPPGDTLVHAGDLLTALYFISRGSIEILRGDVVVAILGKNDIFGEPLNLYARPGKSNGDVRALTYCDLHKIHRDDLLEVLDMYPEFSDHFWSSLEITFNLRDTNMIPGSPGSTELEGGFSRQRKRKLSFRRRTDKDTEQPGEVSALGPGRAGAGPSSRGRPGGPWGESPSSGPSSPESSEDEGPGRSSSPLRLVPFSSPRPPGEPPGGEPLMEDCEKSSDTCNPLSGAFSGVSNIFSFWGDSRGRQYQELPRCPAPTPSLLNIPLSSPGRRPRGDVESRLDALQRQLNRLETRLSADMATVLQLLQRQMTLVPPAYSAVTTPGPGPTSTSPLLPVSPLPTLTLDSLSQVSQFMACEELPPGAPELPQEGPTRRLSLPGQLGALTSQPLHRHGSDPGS
Data set [6] can be described thus: Cmax in Sprague-Dawley rat at 30 mg/kg, po and 5 mg/kg, iv. The format is ADME, organism-based. The conditions noted are these: in vivo.
The nature of data set [7]: Volume of distribution at steady state in Sprague-Dawley rat at 30 mg/kg, po and 5 mg/kg, iv. Type of data set: ADME, organism-based. The conditions noted are these: in vivo, read-out: Vdss.
A short description of data set [8]: Volume of distribution at steady state in Beagle dog at 3 mg/kg, po and 1 mg/kg, iv. The conditions noted are these: in vivo, read-out: Vdss. The format is ADME, organism-based, Canis lupus familiaris.
A short description of data set [9]: Half life in Beagle dog at 3 mg/kg, po and 1 mg/kg, iv. The format is ADME, organism-based, Canis lupus familiaris. The conditions noted are these: in vivo.
Data set [10] relates to Rattus norvegicus. Put plainly: Antihypertensive activity in rat dTGR model expressing human renin and angiotensinogen assessed as decrease in blood pressure at 10 mg/kg, po. The format is functional.
Data set [11] can be described thus: Oral bioavailability in Beagle dog at 3 mg/kg. Type of data set: ADME, organism-based, Canis lupus familiaris. The conditions noted are these: in vivo.
The test system of data set [12] is Rattus norvegicus. Nature of the data set: Antihypertensive activity in rat dTGR model expressing human renin and angiotensinogen assessed as time of blood pressure lowering effect at 10 mg/kg, po. The format is functional.
Data set [13] in a line: Half life in Sprague-Dawley rat at 30 mg/kg, po and 5 mg/kg, iv. The format is ADME, organism-based. The conditions noted are these: in vivo.
A short description of data set [14]: Cmax in Beagle dog at 3 mg/kg, po and 1 mg/kg, iv. The format is ADME, organism-based, Canis lupus familiaris. The conditions noted are these: in vivo.
The nature of data set [15]: Clearance in Beagle dog at 3 mg/kg, po and 1 mg/kg, iv. The conditions noted are these: in vivo. The format is ADME, organism-based, Canis lupus familiaris.
Data set [16] can be described thus: Clearance in Sprague-Dawley rat at 30 mg/kg, po and 5 mg/kg, iv. Type of data set: ADME, organism-based. The conditions noted are these: in vivo.
A short description of data set [17]: Oral bioavailability in Sprague-Dawley rat at 30 mg/kg. The conditions noted are these: in vivo. Type of data set: ADME, organism-based.

T1 sequence (P08684 whole entry): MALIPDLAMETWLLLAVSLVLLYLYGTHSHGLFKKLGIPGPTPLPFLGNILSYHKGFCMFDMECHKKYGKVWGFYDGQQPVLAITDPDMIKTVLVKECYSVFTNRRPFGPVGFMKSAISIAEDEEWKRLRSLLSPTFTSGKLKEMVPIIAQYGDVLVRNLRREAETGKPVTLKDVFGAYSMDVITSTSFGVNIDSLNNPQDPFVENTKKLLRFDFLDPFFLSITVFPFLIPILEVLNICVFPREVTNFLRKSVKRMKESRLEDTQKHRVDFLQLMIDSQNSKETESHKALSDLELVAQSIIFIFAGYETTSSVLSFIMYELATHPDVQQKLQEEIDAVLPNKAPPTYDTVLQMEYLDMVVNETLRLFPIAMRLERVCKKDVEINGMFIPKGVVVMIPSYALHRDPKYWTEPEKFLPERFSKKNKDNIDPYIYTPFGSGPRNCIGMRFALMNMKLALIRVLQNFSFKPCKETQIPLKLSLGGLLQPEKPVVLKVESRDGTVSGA

Regarding `CC(=O)NCCc1ccccc1-c1ccc([C@H]2CNCC[C@@H]2c2ccc(F)c(F)c2)c(Cl)c1`, on CYP3A4 [1], the inhibition (in general, the change of the read-out against control, counted positive when it falls) at 0.5 h, 10 µM stood at 49%. For the same compound, the activity at 10 µM on CYP3A4 [2] worked out at 98%. The figures for the half-maximal inhibitory concentration (IC50) at Renin [3] and on Renin [4] were 0.5 nM and 7.5 nM, respectively.

Take `CC(=O)NCCc1ccccc1-c1ccc([C@H]2CNCC[C@@H]2c2cccnc2)c(Cl)c1`: on CYP3A4 [1], the inhibition at 0.5 h, 10 µM came out at 55%. For the same compound, the activity at 10 µM on CYP3A4 [2] is 98%. The figures for the concentration for half-maximal inhibition (IC50) at Renin [3] and on Renin [4] were 1.4 nM and 3.6 nM, respectively.

On CYP3A4 [1], `CC(=O)NCCc1ccccc1-c1ccc([C@H]2CNCC[C@@]23OCc2cc(F)c(F)cc23)c(C)c1` came in with an inhibition at 0.5 h, 10 µM of 68%. The 50% inhibitory concentration (IC50) – broadly, the point on the concentration scale where inhibition reaches its midpoint – came to 5100 nM in data set [5], 0.17 nM at Renin [3] and 1.3 nM on Renin [4]. Also, the activity at 10 µM on CYP3A4 [2] came out at 88%.

`COCC(F)(F)COCc1ccc([C@@]2(O)CCNC[C@@H]2c2ccc(-c3ccccc3CCNC(C)=O)cc2C)cc1` showed an inhibition at 0.5 h, 10 µM on CYP3A4 [1] of 37%. The IC50 in [5] turned out to be 9800 nM. For the same compound, at CYP3A4 [2], the activity at 10 µM worked out at 76%.

As for `CC(=O)NCCc1ccccc1-c1ccc([C@H]2CNCC[C@@H]2c2ccn(C)c(=O)c2)c(Cl)c1`, on CYP3A4 [1], the inhibition at 0.5 h, 10 µM stood at 0%. Also, the IC50 in [5] amounted to 5800 nM. The activity at 10 µM at CYP3A4 [2] was 97%.

Take `CCC(=O)NCCc1ccccc1-c1ccc([C@H]2CNCC[C@@H]2c2ccn(C)c(=O)c2)c(Cl)c1`: the inhibition at 0.5 h, 10 µM on CYP3A4 [1] was 21%. Also, the IC50 in data set [5] is 2800 nM; on Renin [3], 4.8 nM; at Renin [4], 8 nM. Also, the activity at 10 µM on CYP3A4 [2] came out at 92%.

With `COC(=O)NCCc1ccccc1-c1ccc([C@H]2CNCC[C@@H]2c2ccn(C)c(=O)c2)c(Cl)c1`, the inhibition at 0.5 h, 10 µM against CYP3A4 [1] turned out to be 46%. Also, the activity at 10 µM on CYP3A4 [2] is 92%. Also, the values for the IC50 on Renin [3] and at Renin [4] were 3.52 nM and 6.1 nM, respectively.

Take `CCOC(=O)NCCc1ccccc1-c1ccc([C@H]2CNCC[C@@H]2c2ccn(C)c(=O)c2)c(Cl)c1`: the inhibition at 0.5 h, 10 µM against CYP3A4 [1] stood at 58%. The values for the half-maximal inhibitory concentration (IC50) (in data set [5]; on Renin [3]; at Renin [4]) were 3200 nM, 11 nM and 28.2 nM, respectively. In addition, at CYP3A4 [2], the activity at 10 µM is 91%.

As for `COCC(=O)NCCc1ccccc1-c1ccc([C@H]2CNCC[C@@H]2c2ccn(C)c(=O)c2)c(Cl)c1`, the 50% inhibitory concentration (IC50) at Renin [3] was determined as 73.8 nM; on Renin [4], 97.4 nM.

On CYP3A4 [1], `CC(=O)NCCc1ccccc1-c1ccc([C@H]2CNCC[C@]2(O)c2ccc(F)c(F)c2)c(C)c1` returned an inhibition at 0.5 h, 10 µM of 40%. In addition, the IC50 in data set [5] amounted to 4200 nM; on Renin [3], 0.5 nM; on Renin [4] it was 4.95 nM. Besides, at CYP3A4 [2], the activity at 10 µM was found to be 87%.

In turn, `CC(=O)NCCc1ccccc1-c1ccc([C@H]2CNCC[C@@]23OC(=O)c2cc(F)c(F)cc23)c(C)c1` displayed an inhibition at 0.5 h, 10 µM against CYP3A4 [1] of 88%. The 50% inhibitory concentration (IC50) is 12900 nM in data set [5], 0.14 nM on Renin [3] and 1.6 nM on Renin [4]. Also, the activity at 10 µM on CYP3A4 [2] was determined as 80%.

The compound `COC[C@H](C)COCc1ccc([C@@]2(O)CCNC[C@@H]2c2ccc(-c3ccccc3CCNC(C)=O)cc2C)cc1` yielded an inhibition at 0.5 h, 10 µM at CYP3A4 [1] of 72%. In data set [5], this compound registered a half-inhibitory concentration (IC50) of 9000 nM. Besides, the activity at 10 µM at CYP3A4 [2] was 88%.

With `CC(=O)NCCc1ccccc1-c1ccc([C@@H](CN)Cc2ccc(OCCOc3c(Cl)cc(C)cc3Cl)cc2)c(C)c1.Cl`, in data set [6], the maximum concentration (Cmax) (usually the peak of the concentration-time curve) was found to be 440 nM. This compound also had an inhibition at 0.5 h, 10 µM against CYP3A4 [1] of 74%. In addition, the activity at 10 µM on CYP3A4 [2] stood at 53%.

In the case of `CC(=O)NCCc1ccccc1-c1ccc([C@H]2CNCC[C@@H]2c2ccn(C)c(=O)c2)c(Cl)c1.Cl`, the peak concentration (Cmax) in [6] was 450 nM; in [14], 350 nM. Also, the Vd is 25 L/kg in data set [7] and 4.6 L/kg in data set [8]. Further, the figures for the half-life in data set [9] and in data set [13] were 6.2 h and 4 h, respectively. The Activity with Rattus norvegicus [10] came to 32 mmHg. Further, the bioavailability (commonly dose-corrected exposure relative to a reference, in per cent) worked out at 30% in data set [11] and 12% in [17]. The Time with Rattus norvegicus [12] amounted to 24 h. For the same compound, the clearance in [15] was 24 mL/min/kg; in data set [16], 115 mL/min/kg.
